Reference: ChEMBL document CHEMBL3272219, “Chemistry and antibacterial activity of nitrobenzofurans” (J Med Chem, 1976)
≈ marks a conversion by molar mass, not a printed value. Calls of active or inactive are those of the source. No cut-off for these calls is given here.

Key:
[1] = Stability of the compound in aqueous solution; assay type: physicochemical; settings: buffer
Outline: (§1)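 Solvolysis was run at 37 ± 0.5° in Jensen's minimal medium at pH 7.0 with 5% Me2SO final, starting from 0.7–2.0 × 10^-4 M compound. Absorbance was followed at a preselected wavelength. Benzofuran concentration was calculated every half hour from substrate and product extinction coefficients. Data were fitted to a first-order rate law, with a 95% confidence range on the rate constant.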

[2] = Ratio of antibacterial activity against Escherichia coli B cultured in Jensen's minimal media to antibacterial activity against Escherichia coli Br cultured in Penassay broth; assay type: functional
Escherichia coli [3] = assay: Antibacterial activity against Escherichia coli B cultured in Jensen's minimal media assessed as growth inhibition by turbidimetric analysis; assay type: functional, organism-based
Outline: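 E. coli B, grown overnight in Jensen's minimal medium, was subcultured at 37° with shaking to 70% T. 1 ml of culture was added to 8 ml Jensen's broth (pH 7) plus 1 ml compound in 10% Me2SO. Five concentrations (dilution series 1–0.1) and a 1% Me2SO control were run. Turbidity was monitored with agitation. Log A vs time gave % inhibition, and IC50 came from log concentration–probability plots.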

[4] = Half life of the compound in 5% Me2SO-Jensen's minimal media at 0.7 to 2 X 10^-4 M at pH 7 by spectrophotometric analysis; assay type: physicochemical; outline: as §1
Escherichia coli [5] = assay: Antibacterial activity against Escherichia coli B cultured in Jensen's minimal media assessed as growth inhibition by turbidimetric analysis in presence of vitamin-free casamino acids and tryptophan; assay type: functional, organism-based
Outline: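 Same minimal-medium turbidity assay with E. coli B: a 70% T culture was mixed with compound in Me2SO in Jensen's broth (pH 7) and read with agitation. Vitamin-free casamino acids (1.2 g/l) and tryptophan (200 mg/l) were added to the minimal broth.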

Escherichia coli [6] = assay: Antibacterial activity against Escherichia coli B cultured in Jensen's minimal media assessed as growth inhibition at < 2 X 10^-5 M by turbidimetric analysis; assay type: functional, organism-based
Enterococcus faecalis = assay: Antibacterial activity against Streptococcus faecalis after 6 hrs by turbidimetric analysis; assay type: functional
Outline: (§2)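 Overnight Penassay broth culture adjusted to 60% transmittance, diluted 10 ml into 900 ml broth; 4.5 ml inoculum added to 0.5 ml compound in 10% Me2SO. Nine-step dilution series (1 to 0.031), four replicates each, with positive and negative controls. Incubation at 37°, stationary except P. aeruginosa. Turbidity read at 660 nm after 6 hr. MIC taken as the lowest concentration giving >90% T.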

Escherichia coli [7] = assay: Antibacterial activity against Escherichia coli Br assessed as decrease in viability at 7.7 X 10^-5 M after 2 hrs; assay type: functional, organism-based
Escherichia coli [8] = assay: Antibacterial activity against Escherichia coli B after 6 hrs by turbidimetric analysis; assay type: functional; outline: as §2
Klebsiella pneumoniae [9] = assay: Antibacterial activity against Klebsiella pneumoniae cultured in Penassay broth assessed as effect on lag time after 9 hrs by turbidimetric analysis; assay type: functional, organism-based
Outline: (§3)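 Cultures in Penassay broth at 37° with compound added from 10% Me2SO and monitored at 660 nm every 20 min for 9 hr after inoculation. For each concentration, the log A660 vs time plot was extrapolated to A = 0.05. Time from inoculation to that point was taken as the lag time, which was then plotted against concentration.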

Providencia rettgeri = assay: Antibacterial activity against Proteus rettgeri after 6 hrs by turbidimetric analysis; assay type: functional; outline: as §2
[10] = Half life of the compound in 40% Me2SO-Jensen's minimal media at 0.7 to 2 X 10^-4 M at pH 6 by spectrophotometric analysis; assay type: physicochemical
[11] = Half life of the compound in 5% Me2SO-Jensen's minimal media at 0.7 to 2 X 10^-4 M at pH 6 by spectrophotometric analysis; assay type: physicochemical
Escherichia coli [12] = assay: Antibacterial activity against Escherichia coli Br cultured in Penassay broth assessed as time required for growth suppression at 4.4 X 10^-5 M compound added in early log phase of growth by turbidimetric analysis; assay type: functional
[13] = Half life of the compound in 20% Me2SO-Jensen's minimal media at 0.7 to 2 X 10^-4 M at pH 6 by spectrophotometric analysis; assay type: physicochemical
Staphylococcus aureus [14] = assay: Antibacterial activity against Staphylococcus aureus cultured in Penassay broth assessed as effect on lag time after 9 hrs by turbidimetric analysis; assay type: functional, organism-based; outline: as §3
Escherichia coli [15] = assay: Antibacterial activity against Escherichia coli Br cultured in Penassay broth assessed as effect on lag time after 9 hrs by turbidimetric analysis; assay type: functional, organism-based; outline: as §3
Escherichia coli [16] = assay: Antibacterial activity against Escherichia coli Br after 6 hrs by turbidimetric analysis; assay type: functional; outline: as §2
Proteus mirabilis = assay: Antibacterial activity against Proteus mirabilis after 6 hrs by turbidimetric analysis; assay type: functional; outline: as §2
Escherichia coli [17] = assay: Antibacterial activity against nitrofuran reductase-deficient Escherichia coli Br 207 after 6 hrs by turbidimetric analysis; assay type: functional; settings: Br 207, 6 h; outline: as §2
Staphylococcus aureus [18] = assay: Antibacterial activity against Staphylococcus aureus after 6 hrs by turbidimetric analysis; assay type: functional; outline: as §2
Pseudomonas aeruginosa = assay: Antibacterial activity against Pseudomonas aeruginosa after 6 hrs by turbidimetric analysis; assay type: functional; outline: as §2
[19] = Half life of the compound in 10% Me2SO-Jensen's minimal media at 0.7 to 2 X 10^-4 M at pH 6 by spectrophotometric analysis; assay type: physicochemical
Klebsiella pneumoniae [20] = assay: Antibacterial activity against Klebsiella pneumoniae after 6 hrs by turbidimetric analysis; assay type: functional; outline: as §2
Escherichia coli [21] = assay: Antibacterial activity against Escherichia coli Br cultured in Penassay broth assessed as time required for growth suppression at 4.4 X 10^-5 M compound added in late log phase of growth by turbidimetric analysis; assay type: functional

## Cc1oc2c(Br)cccc2c1[N+](=O)[O-]
[1]
  Stability: Unstable
[2]
  Ratio: >10

## Cc1cc2cccc(Br)c2o1
Escherichia coli [3]
  growth inhibition (GI): inactive

## Cc1oc2ccc([N+](=O)[O-])cc2c1[N+](=O)[O-]
[1]
  Stability: Unstable
[2]
  Ratio: >10
[4]
  half-life: 0.89 h

## Cc1oc2c(NC(=O)C(F)(F)F)cccc2c1[N+](=O)[O-]
[1]
  Stability: Unstable
Escherichia coli [5]
  growth inhibition (GI): inactive
[4]
  half-life: 2.88 h
Escherichia coli [6]
  growth inhibition (GI): inactive

## Cc1cc2cccc([N+](=O)[O-])c2o1
Escherichia coli [3]
  growth inhibition (GI): inactive

## Cc1cc2cccc(N)c2o1
Escherichia coli [3]
  growth inhibition (GI): inactive

## Cc1oc2c(C(F)(F)F)cccc2c1[N+](=O)[O-]
[1]
  Stability: Unstable
[2]
  Ratio: >10
[4]
  half-life: 1.48 h

## Cc1oc2c([N+](=O)[O-])cccc2c1[N+](=O)[O-]
Enterococcus faecalis
  MIC: 3.75 µg/mL (≈ 16.9 µM)
Escherichia coli [7]
  Activity: inactive
Escherichia coli [8]
  MIC: 1.87 µg/mL (≈ 8.42 µM)
Klebsiella pneumoniae [9]
  Activity: Active
Providencia rettgeri
  MIC: 7.5 µg/mL (≈ 33.8 µM)
[10]
  half-life: 1.51 h
[1]
  Stability: Unstable
[11]
  half-life: 2.1 h
Escherichia coli [12]
  Time: 6 h
[13]
  half-life: 1.78 h
Staphylococcus aureus [14]
  Activity: Active
[2]
  Ratio: >10
Escherichia coli [15]
  Activity: Active
Escherichia coli [16]
  MIC: 1.87 µg/mL (≈ 8.42 µM)
Proteus mirabilis
  MIC: 6.25 µg/mL (≈ 28.1 µM)
[4]
  half-life: 1.37 h
Escherichia coli [17]
  MIC: 1.87 µg/mL (≈ 8.42 µM)
Staphylococcus aureus [18]
  MIC: 2.5 µg/mL (≈ 11.3 µM)
Pseudomonas aeruginosa
  MIC: > 10 µg/mL
[19]
  half-life: 1.95 h
Klebsiella pneumoniae [20]
  MIC: 5 µg/mL (≈ 22.5 µM)
Escherichia coli [21]
  Time: 3 h

## Cc1oc2c([N+](=O)[O-])cccc2c1Br
Escherichia coli [3]
  growth inhibition (GI): inactive

## Cc1oc2ccccc2c1[N+](=O)[O-]
[1]
  Stability: Unstable
[2]
  Ratio: >10
[4]
  half-life: 3.34 h

## Cc1oc2c([N+](=O)[O-])cccc2c1C#N
Escherichia coli [3]
  growth inhibition (GI): inactive

## Cc1oc2c(C(N)=O)cccc2c1[N+](=O)[O-]
[1]
  Stability: Unstable
[2]
  Ratio: >10
[4]
  half-life: 1.91 h

## Cc1oc2c([N+](=O)[O-])cccc2c1C(=O)O
Escherichia coli [3]
  growth inhibition (GI): inactive

## Cc1oc2c([N+](=O)[O-])cccc2c1C(N)=O
Escherichia coli [3]
  growth inhibition (GI): inactive

## NC(=O)N/N=C/c1ccc([N+](=O)[O-])o1 [NITROFURAZONE]
Enterococcus faecalis
  MIC: 50 µg/mL (≈ 252 µM)
Escherichia coli [8]
  MIC: 5 µg/mL (≈ 25.2 µM)
Providencia rettgeri
  MIC: > 100 µg/mL
Escherichia coli [15]
  Activity: inactive
Escherichia coli [16]
  MIC: 5 µg/mL (≈ 25.2 µM)
Proteus mirabilis
  MIC: 50 µg/mL (≈ 252 µM)
Escherichia coli [17]
  MIC: 18.7 µg/mL (≈ 94.4 µM)
Staphylococcus aureus [18]
  MIC: 5 µg/mL (≈ 25.2 µM)
Pseudomonas aeruginosa
  MIC: > 100 µg/mL
Klebsiella pneumoniae [20]
  MIC: 10 µg/mL (≈ 50.5 µM)
